The term IC50 denotes the concentration at which inhibition is half-maximal. The low end stands for greater potency in that assay, the high end for weaker potency in that assay.

In assay [1] the target is T1, Cyclooxygenase (Bos taurus, UniProt O62664+O62698).
T1 sequence (O62664 whole entry): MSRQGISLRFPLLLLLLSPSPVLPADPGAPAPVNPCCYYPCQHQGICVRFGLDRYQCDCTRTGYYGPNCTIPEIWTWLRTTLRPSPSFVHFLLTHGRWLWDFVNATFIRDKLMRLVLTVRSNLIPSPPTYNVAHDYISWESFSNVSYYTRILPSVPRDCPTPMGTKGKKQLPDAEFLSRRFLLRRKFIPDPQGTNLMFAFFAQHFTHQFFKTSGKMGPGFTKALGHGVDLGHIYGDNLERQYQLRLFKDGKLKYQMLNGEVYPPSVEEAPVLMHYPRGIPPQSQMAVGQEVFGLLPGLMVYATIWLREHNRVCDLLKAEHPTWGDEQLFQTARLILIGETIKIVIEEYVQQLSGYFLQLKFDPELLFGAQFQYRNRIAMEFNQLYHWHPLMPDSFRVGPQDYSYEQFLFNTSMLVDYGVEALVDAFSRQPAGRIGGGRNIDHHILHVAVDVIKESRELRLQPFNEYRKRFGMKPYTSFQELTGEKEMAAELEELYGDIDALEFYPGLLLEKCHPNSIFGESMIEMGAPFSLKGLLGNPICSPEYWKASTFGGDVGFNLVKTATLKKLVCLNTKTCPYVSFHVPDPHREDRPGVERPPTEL
T1 sequence (O62698 whole entry): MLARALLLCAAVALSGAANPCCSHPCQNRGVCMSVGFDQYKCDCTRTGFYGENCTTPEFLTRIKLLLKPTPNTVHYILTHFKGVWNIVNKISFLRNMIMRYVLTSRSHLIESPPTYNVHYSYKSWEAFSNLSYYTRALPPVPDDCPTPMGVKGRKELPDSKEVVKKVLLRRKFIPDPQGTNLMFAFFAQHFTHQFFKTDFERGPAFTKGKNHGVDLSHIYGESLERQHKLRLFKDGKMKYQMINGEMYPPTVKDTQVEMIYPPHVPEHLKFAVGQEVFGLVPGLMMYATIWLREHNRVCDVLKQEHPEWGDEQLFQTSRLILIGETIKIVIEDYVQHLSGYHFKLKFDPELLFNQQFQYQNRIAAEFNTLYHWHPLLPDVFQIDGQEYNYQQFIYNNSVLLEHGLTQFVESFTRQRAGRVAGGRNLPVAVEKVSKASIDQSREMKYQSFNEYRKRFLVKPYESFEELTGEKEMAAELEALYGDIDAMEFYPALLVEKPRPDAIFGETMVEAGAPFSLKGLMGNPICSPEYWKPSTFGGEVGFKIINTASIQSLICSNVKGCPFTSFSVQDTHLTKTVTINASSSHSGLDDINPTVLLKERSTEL
The assay is described as follows: Evaluated for the inhibition of Prostaglandin synthetase obtained from bovine seminal vesicles at the dose of 20 mg/kg (p.o.). More on the design: dose 20 mg/kg, route oral. An outline of the steps: (§1)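 Cyclooxygenase-containing enzyme was a lyophilized 600g supernatant of bovine seminal vesicle homogenate in 0.05 M phosphate, pH 7.8. The assay used 0.1 M phosphate pH 7.8 with epinephrine and enzyme, and drug stocks of 3×10^-1 to 3×10^-6 M. After 3 min at 30 °C, arachidonic acid was added. Activity was taken as substrate minus basal O2-uptake rate, run in triplicate, and IC50 came from regression on log concentration.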

Assay [2] concerns Rattus norvegicus. Kind of assay: Percent change of the antiinflammatory activity in the 5-h Evans Blue-Carrageenan induced pleural effusion assay at the dose of 4.0 mg/kg (p.o.). Type of assay: functional. As to conditions: route oral. In a few lines:
(§2)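 Six fasted male rats per group received compound orally by gavage (10 mL/kg) in vehicle containing 0.5% Tween 80. Pleural effusion was induced by intrapleural injection of 5 mL 0.075% Evans blue–0.5% carrageenan type 7 and measured after 5 h. Results are given as percent change in pleural fluid volume versus a concurrent control group, with indomethacin 4.0 mg/kg as standard.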

The test system of assay [3] is Rattus norvegicus. Kind of assay: Percent change of the antiinflammatory activity in the 5-h Evans Blue-Carrageenan induced pleural effusion assay at the dose of 20 mg/kg (p.o.). Particulars: route oral. In kind it is functional. An outline of the steps: as §2
Assay [4] has as its system Rattus norvegicus. The assay is described as follows: Evaluated for the antiinflammatory activity in the 5-h Evans Blue-Carrageenan induced pleural effusion assay at the dose of 20 mg/kg (p.o.). In kind it is functional. As to conditions: route oral. In a few lines: as §2
Assay [5] relates to Rattus norvegicus. Kind of assay: Evaluated for the antiinflammatory activity in the 5-h Evans Blue-Carrageenan induced pleural effusion assay at the dose of 4.0 mg/kg (p.o.). Type of assay: functional. As to conditions: route oral. In a few lines: as §2
Assay [6] relates to Rattus norvegicus. The assay is described as follows: Persent change of the antiinflammatory activity in the 5-h Evans Blue-Carrageenan induced pleural effusion assay at the dose of 4.0 mg/kg (p.o.). Type of assay: functional. Particulars: route oral. In a few lines: as §2
The target in assay [7] is T1, Cyclooxygenase. Kind of assay: Evaluated for the inhibition of Prostaglandin synthetase obtained from bovine seminal vesicles at the dose of 4 mg/kg p.o. More on the design: dose 4 mg/kg, route oral. An outline of the steps: as §1
The subject of assay [8] is Rattus norvegicus. Kind of assay: Persent change of the antiinflammatory activity in the 5-h Evans Blue-Carrageenan induced pleural effusion assay at the dose of 0.16 mg/kg (p.o.). In kind it is functional. Particulars: route oral. In a few lines: as §2
The test system of assay [9] is Rattus norvegicus. The assay is described as follows: Persent change of the antiinflammatory activity in the 5-h Evans Blue-Carrageenan induced pleural effusion assay at the dose of 0.8 mg/kg (p.o.). Type of assay: functional. Particulars: route oral. In a few lines:
as §2

Assay [10] has as its system Rattus norvegicus. The assay is described as follows: Evaluated for the antiinflammatory activity in the 5-h Evans Blue-Carrageenan induced pleural effusion assay at the dose of 0.16 mg/kg (p.o.). Type of assay: functional. As to conditions: route oral. In a few lines:
as §2

Assay [11] relates to Rattus norvegicus. The assay is described as follows: Evaluated for the antiinflammatory activity in the 5-h Evans Blue-Carrageenan induced pleural effusion assay at the dose of 0.8 mg/kg (p.o.). Type of assay: functional. Particulars: route oral. In a few lines: as §2
In assay [12] the target is T1, Cyclooxygenase. The assay is described as follows: Evaluated for the inhibition of Prostaglandin synthetase obtained from bovine seminal vesicles at the dose of 100 mg/kg (p.o.). More on the design: dose 100 mg/kg, route oral. An outline of the steps: as §1
In assay [13] the test system is Rattus norvegicus. The assay is described as follows: Percent change of the antiinflammatory activity in the 5-h Evans Blue-Carrageenan induced pleural effusion assay at the dose of 100 mg/kg (p.o.). In kind it is functional. As to conditions: route oral. An outline of the steps:
as §2

In assay [14] the test system is Rattus norvegicus. Kind of assay: Evaluated for the antiinflammatory activity in the 5-h Evans Blue-Carrageenan induced pleural effusion assay at the dose of 100 mg/kg (p.o.). Type of assay: functional. As to conditions: route oral. An outline of the steps:
as §2

Assay [15] has as its system Rattus norvegicus. Kind of assay: Persent change of the antiinflammatory activity in the 5-h Evans Blue-Carrageenan induced pleural effusion assay at the dose of 20 mg/kg (p.o.). In kind it is functional. As to conditions: route oral. An outline of the steps:
as §2

The subject of assay [16] is Rattus norvegicus. Kind of assay: Percent activity in the 5-h Evans Blue-Carrageenan induced pleural effusion assay at the dose of 100 mg/kg (p.o.). As to conditions: route oral. In kind it is functional. In a few lines:
as §2

Assay [17] has as its system Rattus norvegicus. Kind of assay: Percent activity in the 5-h Evans Blue-Carrageenan induced pleural effusion assay at the dose of 20 mg/kg (p.o.). Type of assay: functional. Particulars: route oral. An outline of the steps:
as §2

Assay [18] relates to Rattus norvegicus. Kind of assay: Percent activity in the 5-h Evans Blue-Carrageenan induced pleural effusion assay at the dose of 4.0 mg/kg (p.o.). Type of assay: functional. As to conditions: route oral. An outline of the steps: as §2
The target of assay [19] is T1, Cyclooxygenase. Kind of assay: Evaluated for the inhibition of prostaglandin synthetase obtained from bovine seminal vesicles at the dose of 4.0 mg/kg (p.o.). Set-up: dose 4 mg/kg, route oral.
Assay [20] relates to Rattus norvegicus. The assay is described as follows: Percent change of the antiinflammatory activity in the 5-h Evans Blue-Carrageenan induced pleural effusion assay at the dose of 0.8 mg/kg (p.o.). As to conditions: route oral. Type of assay: functional. In a few lines:
as §2

Assay [21] concerns Rattus norvegicus. Kind of assay: Percent activity in the 5-h Evans Blue-Carrageenan induced pleural effusion assay at the dose of 0.16 mg/kg (p.o.). In kind it is functional. Particulars: route oral. An outline of the steps:
as §2

Molecules are shown by their SMILES. Bounds are passed on as bounds.

Molecule `CC(C(=O)[O-])c1ccc(-c2ccccc2)cc1.[Na+]` (centres undefined) showed an IC50 in [1] of 12 µM. Besides, the Change in [2] was -42%; in assay [3], -52%. Further, the Pleural fluid is 2.9 mL in [4] and 3.4 mL in assay [5].

As for `COc1ccc2c(c1)c(CC(=O)O)c(C)n2C(=O)c1ccc(Cl)cc1` [INDOMETHACIN], the Change in assay [6] is on record as -28%. Further, the Pleural fluid in assay [5] was determined as 4 mL.

Take `CC(C(=O)[O-])c1cccc(C(=O)c2ccccc2)c1.[Na+]` (centres undefined) [KETOPROFEN SODIUM]: the IC50 in assay [7] worked out at 3.4 µM. Moreover, the Change in assay [8] is -4%; in assay [9], -24%; in assay [6], -41%. Moreover, the Pleural fluid is 5.8 mL in assay [10], 4.6 mL in [11] and 3.6 mL in assay [5].

`O=C([O-])Cc1cccc(C(=O)c2ccccc2)c1.[Na+]` had an IC50 in assay [7] of 40 µM. In addition, the Change in assay [6] is recorded as -7%. Also, the Pleural fluid in assay [5] worked out at 5.9 mL.

For the molecule `O=C([O-])Cc1ccc(-c2ccccc2)cc1.[Na+]`, in assay [1], the IC50 was determined as 420 µM. For the same molecule, the Change was -21% in assay [2] and -35% in assay [3]. Further, the results for the Pleural fluid in [4] and in assay [5] were 3.9 mL and 4.7 mL, respectively.

Take `CC(C(=O)[O-])c1cccc(C(=O)c2ccccc2)c1N.[Na+]` (centres undefined): the IC50 in assay [12] turned out to be 1 µM. Also, the Change is -4% in assay [2] and -38% in assay [13]. For the same molecule, the Pleural fluid in assay [14] worked out at 3.4 mL; in [5], 6 mL.

With `O=C([O-])Cc1cccc(Oc2ccccc2)c1.[Na+]`, in assay [1], the IC50 was over 1000 µM. Besides, the figures for the Change in [15] and in assay [6] were -11% and -7%, respectively. In addition, the Pleural fluid was 4.9 mL in assay [4] and 5.1 mL in assay [5].

Turning to `CN(C)c1c(CC(=O)[O-])cccc1C(=O)c1ccccc1.[Na+]`, the IC50 in assay [12] was over 1000 µM. Moreover, the Change is -5% in assay [2], -36% in assay [16] and -16% in assay [17]. Moreover, the values for the Pleural fluid in assay [14], in assay [4] and in [5] were 3.9 mL, 5.2 mL and 5.9 mL, respectively.

Turning to `CC(C(=O)[O-])c1cccc(Oc2ccccc2)c1.[Na+]` (centres undefined) [FENOPROFEN SODIUM], in [1], the IC50 was determined as 98 µM. In addition, the Change was -29% in assay [3] and -6% in assay [18]. The Pleural fluid in assay [4] turned out to be 3.9 mL; in [5], 5.2 mL.

`Nc1cc(-c2ccccc2)ccc1CC(=O)[O-].[Na+]` displayed an IC50 in [1] of 170 µM. Also, the results for the Change in [2] and in [3] were -9% and -34%, respectively. The Pleural fluid in assay [4] was found to be 3.9 mL; in assay [5] it was 5.4 mL.

In assay [19], `Nc1c(CC(=O)[O-])cccc1C(=O)c1ccccc1.[Na+]` [AMFENAC SODIUM] yielded an IC50 of 0.2 µM. The Change in assay [2] is -25%; in [20], -17%; in assay [21], -15%. Also, the Pleural fluid was 5.1 mL in assay [10], 5 mL in assay [11] and 4.5 mL in assay [5].

For the molecule `O=C([O-])Cc1cccc(C(=O)c2ccccc2)c1Cl.[Na+]`, the IC50 in [12] was over 100 µM. For the same molecule, in [13], the Change is recorded as -8%. In addition, the Pleural fluid in assay [14] stood at 5.7 mL.

On to `Nc1c(CC(=O)[O-])cccc1Oc1ccccc1.[Na+]`, for which the half-inhibitory concentration (IC50) in assay [1] was determined as 420 µM. Also, the results for the Change in [2] and in [3] were 4% and -7%, respectively. The Pleural fluid is 5.1 mL in [4] and 5.7 mL in assay [5].

These data come from ChEMBL document CHEMBL1122044, “Antiinflammatory agents. 2. Syntheses and antiinflammatory activity of substituted 2-aminophenylacetic acid derivatives” (J Med Chem, 1982).
